Shown are actives, neighbours in structure and some others; about 2.2% of the full set was active somewhere.
STAT3 blocker – inhibitors of IL-6 induced STAT3 signaling; U3A cells, IL-6 STAT3-luciferase reporter, luminescence; host cell line lacks STAT1; inhibition, % at 5.5 µM; hit rate 0.89% among 190,000;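 active means inhibition above the mean inhibition across all screened compounds plus 3 SD, cut at about 44% in these data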;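 further: 0% = DMSO only wells and 100% = 100 µM nifuroxazide control wells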
PPC-1+TRAIL kill – kills PPC-1 cancer cells in the presence of TRAIL; PPC-1 cells + TRAIL, ATPLite viability luminescence; cell killing (% activity), % at 4 µM or 5 µM; hit rate 0.41% among 220,000; AID 1443;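 active means cell killing above 50% in the first pass at 4 µM, then a duplicate retest at 5 µM averaging 50% or more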;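 further: plate controls were cells with TRAIL plus DMSO for no effect and medium-only wells lacking cells for full effect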
C8 TRAIL sens – caspase-8 TRAIL sensitization | hit rate 1% among 360,000 | AID 624354 | NB7+C8 cells + TRAIL, ATPlite viability luminescence | inhibition (viability loss, TRAIL sensitization), % at 10 µM;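 active means compounds causing at least 50% loss of cell viability in the single-dose screen, relative to plate controls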
FLuc inhib CS – counter-screen for luciferase assay inhibitors: firefly luciferase inhibition | ATPLite firefly luciferase biochemical luminescence, 10 min | inhibition, % at 10 µM | P08659 | hit rate 1.5% among 200,000;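 active means inhibition above about 50% when tested at 10 µM, limit read from the data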
Target sequence (P08659 whole entry, looked up): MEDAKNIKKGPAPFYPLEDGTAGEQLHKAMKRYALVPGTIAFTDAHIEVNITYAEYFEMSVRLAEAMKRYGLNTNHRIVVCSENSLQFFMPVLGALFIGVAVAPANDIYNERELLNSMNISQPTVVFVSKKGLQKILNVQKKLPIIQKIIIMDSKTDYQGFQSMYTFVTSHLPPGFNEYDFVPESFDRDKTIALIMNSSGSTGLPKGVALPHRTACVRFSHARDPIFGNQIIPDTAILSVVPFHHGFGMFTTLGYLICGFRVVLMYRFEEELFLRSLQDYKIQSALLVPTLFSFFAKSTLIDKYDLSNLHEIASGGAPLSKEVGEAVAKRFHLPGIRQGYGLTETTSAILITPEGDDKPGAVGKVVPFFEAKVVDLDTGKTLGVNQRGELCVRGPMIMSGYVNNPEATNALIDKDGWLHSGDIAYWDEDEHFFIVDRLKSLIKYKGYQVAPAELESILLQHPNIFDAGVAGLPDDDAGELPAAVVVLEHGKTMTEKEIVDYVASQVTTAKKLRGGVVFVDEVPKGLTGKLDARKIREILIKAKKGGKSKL
HSP90 inh – HSP90 refolding inhibition in rabbit reticulocyte lysate; hit rate 0.91% among 290,000; AID 1789; inhibition, % at 5.6 µM; luciferase refolding luminescence, 3 h;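 active means inhibition above the screen-wide mean plus 3 SD, computed separately per campaign, cut at about 16% in these data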;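 further: 0% = DMSO wells and 100% = 60 µM geldanamycin wells; inhibitors lower the luminescence because luciferase stays unfolded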
FLuc act counter – firefly luciferase counter-screen for stimulation assays; 200,000 tested, under 10 active; ATPlite luciferase biochemical, luminescence, 10 min; 0 = ATP-free wells, 1 = DMSO control; AID 1027; activation factor at 10 µM;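 active means luciferase activation factor, scaled between plate controls, of at least 2 with compound at 10 µM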
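System: luciferase plus luciferin reagent, cell-free; medium: PBS as buffer for the ATP substrate; dosing: test compounds dosed from 2 mM stocks in 100% DMSO; timing: 10 min post-reagent at room temperature; measured by: luminescence measurement of luciferase light output; evaluation: luciferase activation, seen as luminescence increase over controls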
Starred values were filed as active, the others as inactive; / = no result given.

SMILES	STAT3 blocker	PPC-1+TRAIL kill	C8 TRAIL sens	FLuc inhib CS	HSP90 inh	FLuc act counter
C=C1C(=O)OC2CC3(C)OC3C3OC3C3=CC(OC3=O)C12 (stereo not given)	/	/	15	/	/	/
CC12CCC(O)CC1CCC1C2CCC2(C)C(C(=O)CO)CCC12 (stereo not given)	/	/	-4	/	/	/
CC(=O)O[C@@H]1CC[C@]2(C)C3CC[C@@]4(C)C(C[C@@H](O)[C@@H]4O)C3[C@@H](OC(C)=O)C[C@H]2C1 (stereo not given in full)	/	/	-2	/	/	/
COC1CCC(OC2CC(C3(C)CCC4(CC(O)C(C)C(C(C)/C=C(\C)C(=O)C(C)CC(C)C(=O)O)O4)O3)OC3(OC(C4OC(O)(CO)C(C)CC4C)CC3C)C2C)OC1C (stereo not given)	/	/	81*	/	/	/
CC(=O)Nc1ccccc1C(=O)OCC(=O)c1ccc2c(c1)OCCO2	-6	1	-13	82*	3	0.2
Cc1ccc(-c2cc(-c3ccc(C)cc3)[n+](-c3ccc(C(=O)[O-])cc3)c(-c3ccc(C)cc3)c2)cc1	/	/	6	/	/	/
CC1OC(OC2C=C3CCC4C(CCC5(C)C(c6ccc(=O)oc6)CCC45O)C3(C)CC2)C(O)C(OC2OC(CO)C(O)C(O)C2O)C1O (stereo not given)	/	/	75*	/	/	/
CC(C)CN1Cc2ccccc2-n2nncc2C1	/	/	-5	/	/	/
CC(=O)[C@H]1CCC2C3CC[C@H]4C[C@@H](O)CC[C@]4(C)C3CC[C@@]21C (stereo not given in full)	/	/	-3	/	/	/
Cc1ccc(-c2cc(-c3ccccc3)cc(-c3ccccc3)[n+]2-c2ccccc2)cc1	/	/	91*	/	/	/
CCOC(=O)[C@]12Cc3cc(C)ccc3[C@H]1N(C)C(=O)c1cc(OC)ccc12	/	/	38	/	/	/
O=c1[nH]c(=S)[nH]c(O)c1N=Nc1ccc(OC(F)F)cc1	28	26	26	57*	0	0.4
COC(=O)[C@@H]1[C@@H](C(=O)OC)C2(c3ccccc3-c3ccccc32)N(c2ccc(Cl)cc2)N1C#N	0	26	92*	-3	10	1
CCC(c1nnnn1C1CCCCC1)N1CCC2(CC1)C(=O)NCN2c1ccccc1 (stereo not given)	/	/	0	/	/	/
C[C@H]1O[C@@H](OC2CC[C@]3(C=O)[C@H]4CC[C@]5(C)[C@@H](C6=CC(=O)OC6)CC[C@]5(O)[C@@H]4CC[C@]3(O)C2)CC2OC(C)(C)OC21 (stereo not given in full)	/	/	48*	/	1	/
COc1ccc(-c2ccc3n2Cc2cnnn2-c2ccccc2-3)cc1	/	/	10	/	/	/
CC(=O)OC1CC2(O)C3CCC4CC(O)CCC4(C)C3CCC2(C)C1C1=CC(=O)OC1 (stereo not given)	/	/	66*	/	/	/
CC12CCC3C(CCC4(O)CC(O)CCC34C=NO)C1(O)CCC2C1=COC(=O)C1 (stereo not given)	/	/	69*	/	/	/
O=[N+]([O-])c1ccc(N2CCOCC2)c2cccnc12	0	-9	-12	-3	0	1
CC12CC[C@H]3[C@@H](CCC4(O)C[C@H](O)CCC34/C=N/NC(=O)c3ccccc3Cl)C1(O)CCC2C1=CC(=O)OC1 (stereo not given in full)	/	3	8	/	3	/
C=CCn1c(O)c(C(C)=NCc2cc(OC)cc(OC)c2)c(=O)[nH]c1=O	16	28	82*	-4	-2	1
Cc1cc(C(=O)CS(=O)(=O)c2ccccc2)cc(C)c1OC(=O)N(C)C	0	35	37	78*	2	0.2
CC(=O)OC1CC(OC2C(O)CC(OC3C(O)CC(OC4CCC5(C)C(CCC6C5CCC5(C)C(C7=CC(=O)OC7)C(O)CC65O)C4)OC3C)OC2C)OC(C)C1OC1OC(CO)C(O)C(O)C1O (stereo not given)	/	/	62*	/	/	/
CC1OC(OC2C(O)CC(OC3C(O)CC(OC4CCC5(C)C(CCC6C5CCC5(C)C(C7=CC(=O)OC7)C(O)CC65O)C4)OC3C)OC2C)CC(O)C1O (stereo not given)	/	/	60*	/	/	/
CCCCn1nnnc1C(CCSC)N1CCC2(CC1)C(=O)NCN2c1ccccc1 (stereo not given)	/	/	13	/	/	/
SMILES	STAT3 blocker	PPC-1+TRAIL kill	C8 TRAIL sens	FLuc inhib CS	HSP90 inh	FLuc act counter
CC12CCC3C(CCC4(O)CC(O)CCC34C=O)C1(O)CCC2C1=CC(=O)OC1 (stereo not given)	/	/	69*	/	/	/
N#CC1c2ccccc2-n2nncc2CN1Cc1cc(Cl)cc(Cl)c1 (stereo not given)	/	/	76*	/	/	/
CCCCN=C[C@]12CCC(O)CC1(O)CCC1[C@@H]2CC[C@]2(C)[C@H](C3C=CC(=O)O3)CCC12O (stereo not given in full)	/	/	42	/	1	/
CCOC(=O)CC(SP1(=S)OCC2(CC=CCC2)CO1)C(=O)OCC (stereo not given)	/	/	10	/	/	/
O=[N+]([O-])c1ccc(N2CCOCC2)c2c1no[n+]2[O-]	/	/	94*	/	/	/
C[C@]12CCC3C(CCC4=CC(O)CC[C@@]43/C=N/O)C1(O)CCC2C1=CC(=O)OC1 (stereo not given in full)	/	/	52*	/	-2	/
CNC(=O)c1cccn(Cc2ccc(C(F)(F)F)cc2)c1=O	46*	0	12	-3	3	1
CCCCCCCCCCCCCCCC[N+](C)(C)C	/	/	85*	/	/	/
COc1ccc2nc3c(C)n(C)ccc-3c2c1	/	/	-9	/	/	/
CCOC(=O)[C@]12Cc3ccc4ccccc4c3[C@H]1N(Cc1ccccc1)C(=O)c1ccccc12	/	/	14	/	/	/
CCOC(=O)c1cccc(-[n+]2c(-c3ccccc3)cc(-c3ccccc3)cc2-c2ccccc2)c1	/	/	58*	/	/	/
Cc1cccc(C)c1-n1nnnc1C(C1CC1)N1CCC2(CC1)C(=O)NCN2c1ccccc1 (stereo not given)	/	/	19	/	/	/
Clc1cccc(N2Cc3cc(-c4ccccc4)ccc3-n3nncc3C2)c1	/	/	-1	/	/	/
CN1CCN(Cc2nc3ccccc3n2C)CC1	0	-12	-19	-8	1	1.1
CC(C)(C)n1nnnc1C(c1cccc2ccccc12)N1CCC2(CC1)C(=O)NCN2c1ccccc1 (stereo not given)	/	/	-3	/	/	/
O=S(=O)(c1ccccc1)N1Cc2ccccc2-n2nncc2C1	/	/	6	/	/	/
Cc1ccc(-c2cc(-c3ccc(C)cc3)[n+](-c3ccccc3)c(-c3ccc(C)cc3)c2)cc1	/	/	71*	/	/	/
Fc1cccc(-c2ccc3c(c2)CN(C(=S)NCCc2ccccc2)Cc2cnnn2-3)c1	/	/	20	/	/	/
Cn1c(NN=O)nc2ccccc21	-2	39	57*	44	-2	0.6
C[C@]12CC[C@H]3[C@@H](CC[C@]4(O)C[C@@H](O)CC[C@]34C=O)[C@@]1(O)CC[C@@H]2C1=CC(=O)OC1	/	/	61*	/	/	/
Cc1ccc(S(=O)(=O)CC(=O)c2cc(C)c(OC(=O)N(C)C)c(C)c2)cc1	-3	2	-3	-1	1	1

Compound activity: PubChem BioAssay, several laboratories
